From PubChem BioAssay
PTEN del growth: growth suppressors of cells with PTEN tumor suppressor deletion | HCT116 PTEN-null viability, CellTiter-Glo, 60 h; hits give low values | AID 827 | viability, % at 10 µM | actives 1.2% (n = 140,000);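 active = viability at or below a set limit, 4 SD under the median of all tested compounds, cut at about 3.7% in these data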;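 note: PTEN knockout HCT116 line with beta catenin targeted HCT116 as companion control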
L major viab: reduces viability of Leishmania major promastigotes | resazurin fluorescence viability | AID 1063 | inhibition, % at 10 µM | actives 9% (n = 200,000); in the data active = inhibition above about 50%;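 note: promastigotes grown with compound for 44 hours at 28 °C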
PMI act: increases human mannose-6-phosphate isomerase activity | purified human PMI, coupled resazurin fluorescence, 20 min; hits give high values; 1 = vehicle control, 0 substrate-free wells | actives 0.005% (n = 190,000) | AID 1214 | P34949 | activation factor at 20 µM;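 active = activation factor of 2 or more at 20 µM, relative to plate controls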
Target sequence (P34949 whole entry, looked up): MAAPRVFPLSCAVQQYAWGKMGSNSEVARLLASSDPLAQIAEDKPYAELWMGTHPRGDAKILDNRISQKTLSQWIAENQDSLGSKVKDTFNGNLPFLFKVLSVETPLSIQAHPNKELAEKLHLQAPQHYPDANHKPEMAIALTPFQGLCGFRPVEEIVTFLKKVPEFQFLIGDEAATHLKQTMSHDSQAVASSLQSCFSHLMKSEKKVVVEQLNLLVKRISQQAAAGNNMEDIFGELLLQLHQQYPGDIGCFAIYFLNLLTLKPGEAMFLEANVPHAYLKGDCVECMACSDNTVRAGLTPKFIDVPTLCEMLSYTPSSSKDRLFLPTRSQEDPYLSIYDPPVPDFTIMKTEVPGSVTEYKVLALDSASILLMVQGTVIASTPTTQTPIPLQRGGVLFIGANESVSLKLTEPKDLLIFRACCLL
HCT116 bCat-KO: beta-catenin-lacking colon tumor cell growth suppression; HCT116 beta-catenin knockout viability, CellTiter-Glo, 60 h; hits give low values; viability, % at 10 µM; actives 1.5% (n = 140,000); AID 818;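 active = viability at or under a set limit, the compound median less 4 SD, cut at about 6% in these data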
PMI act hi M6P: increases human PMI activity with near-saturating mannose 6-phosphate | P34949 | coupled PMI enzyme assay, resazurin fluorescence, 20 min; hits give high values; 1 = untreated enzyme, 0 = substrate-free blank | activation factor at 20 µM | actives 0.34% (n = 190,000) | AID 1216;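 active = activation factor of 2 or more at 20 µM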
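test system = human PMI in coupled enzyme assay | medium = HEPES-buffered pH 7.4 with magnesium and detergent | also added = 1.0 mM mannose-6-phosphate substrate with 0.22 mM NADP+ | compound = 20 µM single dose | times = 20 min incubation at room temperature | measured by = resorufin fluorescence (Ex 544/Em 590 nm) from resazurin via diaphorase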
Large screens that a line does not name were inactive. Sampled rows, rich in hits. Any-hit rate of the full collection: about 9.6%.

O=C(N/N=C/c1ccc(O)cc1)c1csc2c1CCCC2	none
Cc1ccc2nc(SC(C)C(=O)NCc3ccc4c(c3)OCO4)[nH]c2c1 (stereo not drawn)	none
O=C(CCn1c(=O)c2ccccc2n(CC(=O)NC2CCCC2)c1=O)NCCc1ccc(Cl)cc1	none
CC1Cc2ccccc2N1C(=O)c1cc2sccc2n1Cc1ccc(F)cc1 (stereo not drawn)	none
CCOC(=O)N1CCN(c2cc(N3CCN(CC)CC3)c(F)cc2[N+](=O)[O-])CC1C (stereo not drawn)	L major viab 100
COc1ccc(CCN2C(=O)NC(NC(=O)CCc3ccccc3)(C(F)(F)F)C2=O)cc1OC (stereo not drawn)	L major viab 70
Nc1nc(N)nc(-c2ccc(Oc3ccccc3)cc2)n1	none
O=C(CNC(=O)c1ccc(N2C(=O)c3ccccc3C2=O)cc1)OCC(=O)c1ccc(Cl)cc1	none
NC(=O)CSc1nc2ccccc2c(=O)n1Cc1ccco1	none
Cc1oc(-c2cccc(F)c2)nc1CN(Cc1ccccc1)C[C@@H]1CCC(=O)N1	L major viab 59.3 (no result: PTEN del growth, HCT116 bCat-KO)
CSCCC(=O)Nc1cc(S(=O)(=O)N2CCOCC2)ccc1N1CCN(C)CC1	none (no result: PTEN del growth, HCT116 bCat-KO)
CC(=O)Nc1ccc(SCC(=O)c2cc(C)n(Cc3cccs3)c2C)cc1	none
Cc1nc(SCC(=O)c2cccc([N+](=O)[O-])c2)n[nH]1	none
CCC1CCCN1Cn1cnc2c([nH]c3ccc(OC)cc32)c1=O (stereo not drawn)	L major viab 66.1
Nc1nc(CCOc2ccc(F)cc2)cs1	none (no result: PTEN del growth, HCT116 bCat-KO)
Cc1cc(C)c2c(n1)nn1c(N3CCN(c4ccccc4C)CC3)cc(C)nc21	none (no result: PTEN del growth, PMI act, HCT116 bCat-KO, PMI act hi M6P)
CSCC(C)N1CCC(CO)(CCc2ccccc2)CC1 (stereo not drawn)	L major viab 82.2 (no result: PTEN del growth, HCT116 bCat-KO)
O=C(Nc1cccn(Cc2c(F)cccc2Cl)c1=O)NC1CCCCC1	L major viab 80 (no result: PTEN del growth, HCT116 bCat-KO)
CCCN(CCC)c1nc(N(CCC)CCC)[nH]c(=O)n1	L major viab 57 (no result: PTEN del growth, HCT116 bCat-KO)
CC(Oc1ccc(C(C)(C)C)cc1)c1ccnc2nc(/N=C/N(C)C)nn12 (stereo not drawn)	none
Cc1cc(NS(=O)(=O)c2ccc(Nc3nc(-c4sc(NC(=O)c5ccccc5)nc4C)cs3)cc2)no1	none
Cc1cccc(OCC(=O)NCC(=O)N/N=C/c2cc(Br)ccc2OCc2ccccc2)c1	L major viab 92.0
CN(C)CCCN(C(=O)CCc1ccccc1)c1nc2c(F)cccc2s1	none
COc1cccc(-c2nnc(-c3ccc(C(F)(F)F)cc3)o2)c1OC	none
COc1ccc(C(C(=O)NC2CCCC2)N(C(=O)c2snc(-c3ccc(F)cc3)c2N)c2cccc(F)c2)cc1 (stereo not drawn)	none
CC(=O)c1cc(CN2CCN(CC=C(C)C)C(CCO)C2)cs1 (stereo not drawn)	none (no result: PTEN del growth, HCT116 bCat-KO)
CCCc1[nH]nc2c1C(c1ccccc1OC)C(C#N)=C(N)O2 (stereo not drawn)	none
CCOC(=O)CC(NC(=O)C(CC)c1ccccc1)c1ccccc1Cl (stereo not drawn)	L major viab 94.9
O=C(O)CCNc1ccc2c(c1)OCCO2	none
N#CC1=C(N)Oc2cc3ccccc3cc2C1c1cccnc1 (stereo not drawn)	L major viab 85
Cc1[nH]n(-c2ccccc2)c(=O)c1/C=N/N1C(=O)c2ccc3c4c(ccc(c24)C1=O)CC3	none
Cc1c(Cl)cccc1NC(=S)N1CCCN(Cc2ccc(F)cc2)C1	L major viab 89 (no result: PTEN del growth, HCT116 bCat-KO)
COc1cccc(NC(=O)N2CCC(C(=O)Nc3ccc(C)cc3C)CC2)c1	none
CCOC(=O)C1(Cc2ccccc2)CCN(Cc2cnn(C(C)C)c2)CC1	none (no result: PTEN del growth, HCT116 bCat-KO)
COC(=O)C(C)Sc1nnc2n(-c3cccc(C)c3)c(=O)c3c4c(sc3n12)CCCC4 (stereo not drawn)	none
c1cncc(Cc2cc3ccccc3[nH]2)c1	L major viab 50
Cc1ccc(C)c(N2CCN(C(=O)c3ccc4nc(-c5ccco5)c(-c5ccco5)nc4c3)CC2)c1	L major viab 82
Cc1nn(-c2ccccc2)c(Cl)c1/C=N/Nc1nc2ccccc2[nH]1	none
COCCNC(=O)CSc1ccc(C)cc1	none
O=C(Nc1cccc(-c2nnc(-c3ccco3)o2)c1)C(c1ccccc1)c1ccccc1	L major viab 100
O=S(=O)(Nc1ccc2c(c1)nc1n2CCN(Cc2ccccc2)C1)c1ccccc1	L major viab 98.5
O=c1oc2cc(OCc3ccc(C(F)(F)F)cc3)ccc2cc1-c1ccccn1	none
Cc1cc(C)c(OCCCCN2CCC(C)CC2)c(Br)c1	L major viab 98 (no result: PTEN del growth, HCT116 bCat-KO)
CCCS(=O)(=O)c1ccc(COC(=O)c2ccc(NC(C)=O)cc2)cc1	none (no result: PTEN del growth, HCT116 bCat-KO)
CCN(CC)S(=O)(=O)c1ccc(N2CCN(S(=O)(=O)c3ccc4c(c3)OCCO4)CC2)nc1	L major viab 78.8
Brc1ccc(-c2ccc(/C=N/Nc3nc4ccccc4[nH]3)o2)cc1	L major viab 80
CCOC(=O)c1csc(Nc2nc3ccc(F)cc3s2)n1	L major viab 95, HCT116 bCat-KO 4.7
CCCn1c(C)cc(/C=C(\C#N)C(=O)OCC(=O)Nc2cccc(OC)c2)c1C	L major viab 61
N#Cc1nc(-c2cccc(Cl)c2)oc1NCc1cccnc1	L major viab 100
O=C(Nn1cnc2ccccc2c1=O)C1CCCCC1	none
COc1ccc(Cn2c(-c3ccc(OC)cc3)nc3c(c(=O)c4ccccc4n3C)c2=O)cc1	none
O=C(c1cccc(C(F)(F)F)c1)C1CCCN(Cc2ccc(OCCO)cc2)C1 (stereo not drawn)	L major viab 81 (no result: PTEN del growth, HCT116 bCat-KO)
COCCn1c(-c2ccco2)csc1=Nc1cccnc1	none
CC(=O)c1c(C)nc(-c2ccc(Cl)cc2Cl)n1O	PTEN del growth 1.2
O=C(c1ccccc1F)N1CCN(C2CCC(c3ccccc3)CC2)CC1 (stereo not drawn)	L major viab 97 (no result: PTEN del growth, PMI act, HCT116 bCat-KO, PMI act hi M6P)
CCOC(=O)c1cn(-c2nc(-c3ccc(Cl)c(Cl)c3)cs2)c2c(F)c(N3CCOCC3)c(F)cc2c1=O	PTEN del growth 1.2, HCT116 bCat-KO 1.7
O=C(Nc1ncn[nH]1)c1ccc(S(=O)(=O)N2CCOCC2)cc1	none (no result: PTEN del growth, HCT116 bCat-KO)
CC(=O)n1cc([C@H]2C=C(C(=O)N3CCN(Cc4ccccc4)CC3)O[C@@H](OCc3ccc(CO)cc3)C2)c2ccccc21	none (no result: PTEN del growth, HCT116 bCat-KO)
CCc1cccc2c(C(=O)CSc3nncn3C)c[nH]c12	none (no result: PTEN del growth, HCT116 bCat-KO)
COc1ccc(C(=O)C/C(=C\C(=O)c2ccc(C)cc2)c2ccccc2)cc1	L major viab 52.4
Cc1ccc(-n2sc3ccccc3c2=O)cc1S(=O)(=O)N1CCCCC1	L major viab 89
CCCCc1c(C)c(C#N)c2nc3ccccc3n2c1Cl	PTEN del growth 1.1, L major viab 100.3, HCT116 bCat-KO 1.3
CCOC(=O)C1CCCN(CCC(=O)Nc2ccccc2)C1 (stereo not drawn)	none
O=C1NC2(CCCCC2)Cc2ccccc21	none
O=S(=O)(c1ccc(Br)cc1)c1cnc2ccccc2n1	L major viab 84 (no result: PTEN del growth, HCT116 bCat-KO)
COc1ccc(/C=C/CN2CCN(Cc3ccccc3)C(CCO)C2)cc1 (stereo not drawn)	none (no result: PTEN del growth, HCT116 bCat-KO)
CN(C)CCCCOc1ccccc1-c1ccccc1	none
Cc1nonc1CC(=O)N1CCCC(C(=O)c2cccc(C(F)(F)F)c2)C1 (stereo not drawn)	none (no result: PTEN del growth, HCT116 bCat-KO)
C=CCNC(=O)/C(C#N)=C/c1c(C)nn(-c2ccc(Cl)cc2)c1Cl	L major viab 89
Cc1[nH]c2ccccc2c1[C@H]1[C@@H](CC#N)C1(C)C	none
Cc1cc(=O)n(C)c(=O)n1CC(=O)N1CCCCCC1	none
O=S(=O)(c1ccc(-c2csc(-c3cccnc3)n2)cc1)N1CCOCC1	L major viab 68.4 (no result: PTEN del growth, HCT116 bCat-KO)
c1ccc(COCCN2CCN(CCOCc3ccccc3)CC2)cc1	L major viab 95.2
